Active and inactive are the calls of the source. The calls are words filed in the database; no cut-off is given here.
Key:
INS1 [1] = assay: Cytoprotective activity in endoplasmic reticulum stressed rat INS-1 cells assessed as rescue from tunicamycin-mediated reduction in cell viability at 20 uM after 72 hrs by CellTiter-Glo assay relative to control; type: functional
Outline: (§1)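 INS-1 cells seeded at 3 × 10³/well and exposed for 72 h to Tm 0.1 μg/ml plus compound. Viability measured as ATP by CellTiter-Glo. Tm alone was set to 0% and DMSO without Tm to 100% rescue. Values are the mean of three experiments. EC50 was derived for survival.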

INS1 [2] = assay: Cytoprotective activity in endoplasmic reticulum stressed rat INS-1 cells assessed as rescue from tunicamycin-mediated reduction in cell viability at 40 uM after 72 hrs by CellTiter-Glo assay relative to control; type: functional; outline: as §1
INS1 [3] = assay: Cytoprotective activity in endoplasmic reticulum stressed rat INS-1 cells assessed as rescue from tunicamycin-mediated reduction in cell survival after 72 hrs by CellTiter-Glo assay; conditions: INS1, 72 h
INS1 [4] = assay: Cytoprotective activity in endoplasmic reticulum stressed rat INS-1 cells assessed as rescue from tunicamycin-mediated reduction in cell viability at 10 uM after 72 hrs by CellTiter-Glo assay relative to control; type: functional; outline: as §1
INS1 [5] = assay: Cytoprotective activity in endoplasmic reticulum stressed rat INS-1 cells assessed as rescue from tunicamycin-mediated reduction in cell viability at 5 uM after 72 hrs by CellTiter-Glo assay relative to control; type: functional; outline: as §1
[6] = Inhibition of endoplasmic reticulum stress-mediated upregulation of CHOP mRNA expression in tunicamycin-treated rat INS-1 cells at 5 to 20 uM after 8 hrs by qRT-PCR method; type: functional, cell-based; conditions: INS1
Outline: (§2)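 INS-1 cells seeded at 4 × 10⁵/well and treated with Tm 0.1 μg/ml plus compound, either for 8 h at indicated concentrations or for indicated times at 10 μM. CHOP mRNA was measured by qRT-PCR with rat primers, normalized to rat cyclophilin A, and reported as fold change.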

[7] = Inhibition of endoplasmic reticulum stress-mediated upregulation of CHOP mRNA expression in tunicamycin-treated rat INS-1 cells at 10 uM after 2 to 8 hrs by qRT-PCR method; type: functional, cell-based; conditions: INS1; outline: as §2
HEK293 [8] = assay: Inhibition of endoplasmic reticulum stress-mediated upregulation of CHOP gene expression in tunicamycin-treated HEK293 cells after 24 hrs by bright-glo luciferase reporter gene assay; type: functional, cell-based; conditions: Homo sapiens, HEK293, 24 h
Outline: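 HEK293 cells stably carrying a CHOP promoter-luciferase reporter were seeded at 7 × 10³/well and incubated 16 h. Compound at indicated concentrations and Tm 1 μg/mL were added, and luciferase read by Bright-Glo 24 h later. IC50 determined for CHOP-Luc inhibition.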

[9] = Inhibition of endoplasmic reticulum stress-mediated upregulation of CHOP mRNA expression in tunicamycin-treated rat INS-1 cells at 20 uM after 2 to 8 hrs by qRT-PCR method; type: functional, cell-based; conditions: INS1
HEK293 [10] = assay: Inhibition of endoplasmic reticulum stress-mediated upregulation of CHOP mRNA expression in tunicamycin-treated HEK293 cells after 2 to 8 hrs by qRT-PCR method; type: functional, cell-based; conditions: Homo sapiens
Outline: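 HEK293 cells seeded at 4 × 10⁵/well and treated with Tm 1 μg/ml plus 20 μM compound or DMSO for the indicated times. CHOP mRNA was measured by qRT-PCR (2 μg RNA reverse transcribed), normalized to human cyclophilin A, and reported as fold change. Means ± SD of triplicates.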

SMILES	EC50 (INS1 [3])	%max (INS1 [4])	further results
CCc1cccc(C)c1NC(=O)c1nnn(-c2ccc(OC)cc2)c1C	–	–	%max (INS1 [1]): 39%
CCc1cccc(C)c1NC(=O)c1nnn(-c2ccc(Cl)cc2)c1C	–	–	%max (INS1 [2]): 66%
Cc1c(Cl)cccc1NC(=O)c1nnn(-c2ccc(F)cc2)c1C	8.4 µM	–	%max (INS1 [1]): 87%
COc1ccc(-n2nnc(C(=O)Nc3cccc(Cl)c3C)c2C)cc1	5.2 µM	–	%max (INS1 [1]): 81%
Cc1c(Cl)cccc1NC(=O)c1nnn(-c2ccccc2F)c1C	6.5 µM	–	%max (INS1 [1]): 92%
Cc1cccc(C)c1NC(=O)c1nnn(-c2ccccc2Cl)c1C	9.1 µM	–	%max (INS1 [2]): 44%
CCc1ccc(-n2nnc(C(=O)Nc3ccc(NC(C)=O)cc3)c2C)cc1	–	15%	–
Cc1c(C(=O)Nc2ccc(F)cc2)nnn1-c1ccc(C(C)C)cc1	3.5 µM	29%	–
COc1ccccc1-n1nnc(C(=O)Nc2c(C)cccc2C)c1C	0.6 µM	28%	–
CCOc1ccccc1-n1nnc(C(=O)Nc2c(C)cccc2CC)c1C	–	–	%max (INS1 [2]): 50%
CCc1ccc(-n2nnc(C(=O)Nc3ccccc3Cl)c2C)cc1	0.6 µM	–	%max (INS1 [5]): 19%
CCc1ccc(-n2nnc(C(=O)Nc3ccc(C(=O)OC)cc3)c2C)cc1	–	14%	inhibition [6]: inactive
CCc1ccc(-n2nnc(C(=O)Nc3ccc(F)cc3)c2C)cc1	2.7 µM	82%	–
Cc1ccc(-n2nnc(C(=O)Nc3ccccc3C)c2C)cc1C	3.1 µM	56%	–
Cc1ccc(-n2nnc(C(=O)Nc3cccc(Cl)c3C)c2C)cc1	2.8 µM	56%	–
Cc1ccccc1NC(=O)c1nnn(-c2ccc(C(C)C)cc2)c1C	2.6 µM	54%	–
CCc1cccc(C)c1NC(=O)c1nnn(-c2ccccc2Cl)c1C	2.5 µM	–	%max (INS1 [2]): 55%
Cc1cccc(NC(=O)c2nnn(-c3ccc(C(C)C)cc3)c2C)c1	3.2 µM	35%	–
CCOc1ccccc1-n1nnc(C(=O)Nc2cccc(Cl)c2C)c1C	8.7 µM	–	%max (INS1 [1]): 52%
Cc1cccc(C)c1NC(=O)c1nnn(-c2cccc(Cl)c2C)c1C	9 µM	–	%max (INS1 [2]): 88%
Cc1ccc(-n2nnc(C(=O)Nc3cccc(Cl)c3C)c2C)c(C)c1	2.5 µM	92%	–
CCc1ccc(-n2nnc(C(=O)Nc3cc(C)ccc3C)c2C)cc1	1.6 µM	90%	inhibition [7]: Active
CCc1ccc(-n2nnc(C(=O)Nc3cccc(OC)c3)c2C)cc1	3.7 µM	31%	–
CCc1ccc(-n2nnc(C(=O)Nc3c(C)cccc3C)c2C)cc1	4.6 µM	–	%max (INS1 [1]): 80%

SMILES	EC50 (INS1 [3])	%max (INS1 [4])	further results
Cc1c(C(=O)Nc2ccccc2)nnn1-c1ccccc1	9.5 µM	–	IC50 (HEK293 [8]): 1.5 µM; %max (INS1 [1]): 12%
CCc1cccc(C)c1NC(=O)c1nnn(-c2cccc(Cl)c2C)c1C	–	97%	inhibition [9]: Active
Cc1cccc(C)c1NC(=O)c1nnn(-c2ccc(Cl)cc2)c1C	5.2 µM	–	%max (INS1 [2]): 57%
Cc1c(C(=O)Nc2ccccc2)nnn1-c1ccccc1F	23 µM	–	IC50 (HEK293 [8]): 1.1 µM; %max (INS1 [2]): 31%
Cc1c(C(=O)Nc2cccc(F)c2)nnn1-c1ccc(C(C)C)cc1	1.3 µM	–	IC50 (HEK293 [8]): 0.013 µM; %max (INS1 [5]): 33%; inhibition (HEK293 [10]): Active
CCc1ccc(-n2nnc(C(=O)Nc3ccc(OC)cc3)c2C)cc1	–	–	%max (INS1 [5]): 21%
CCc1cccc(C)c1NC(=O)c1nnn(-c2ccccc2OC)c1C	1 µM	–	%max (INS1 [1]): 38%
Cc1ccccc1NC(=O)c1nnn(-c2ccccc2F)c1C	8 µM	–	%max (INS1 [2]): 40%
CCc1cccc(C)c1NC(=O)c1nnn(-c2ccc(F)cc2)c1C	–	–	%max (INS1 [1]): 28%
CCc1ccc(-n2nnc(C(=O)Nc3ccccc3CC)c2C)cc1	4.2 µM	91%	–
CCc1ccc(-n2nnc(C(=O)Nc3ccc(Cl)cc3Cl)c2C)cc1	–	12%	–
CCc1ccc(-n2nnc(C(=O)Nc3ccc(C(=O)O)cc3)c2C)cc1	–	0%	inhibition [6]: inactive
Cc1c(Cl)cccc1NC(=O)c1nnn(-c2ccccc2Cl)c1C	3.1 µM	–	inhibition [9]: Active; %max (INS1 [1]): 94%
Cc1c(C(=O)Nc2ccccc2F)nnn1-c1ccc(C(C)C)cc1	2.1 µM	–	IC50 (HEK293 [8]): 0.035 µM; %max (INS1 [5]): 29%
CCc1cccc(C)c1NC(=O)c1nnn(-c2ccc(C)cc2)c1C	–	–	%max (INS1 [2]): 82%
CCc1ccc(-n2nnc(C(=O)Nc3ccc(C)cc3)c2C)cc1	–	18%	–
CCc1ccc(-n2nnc(C(=O)Nc3ccccc3C)c2C)cc1	3.2 µM	62%	–
CCc1cccc(C)c1NC(=O)c1nnn(-c2ccccc2)c1C	5.8 µM	–	%max (INS1 [2]): 36%
CCCCc1ccc(-n2nnc(C(=O)Nc3ccccc3F)c2C)cc1	3.5 µM	30%	–
Cc1ccc(-n2nnc(C(=O)Nc3c(C)cccc3C)c2C)cc1	1.7 µM	–	%max (INS1 [1]): 73%
CCc1ccc(-n2nnc(C(=O)Nc3cccc(C)c3)c2C)cc1	2.1 µM	–	%max (INS1 [5]): 72%
CCc1ccc(-n2nnc(C(=O)Nc3cccc(Cl)c3C)c2C)cc1	7.8 µM	88%	–
Cc1cccc(C)c1NC(=O)c1nnn(-c2ccccc2F)c1C	1.4 µM	–	%max (INS1 [2]): 23%

From ChEMBL document CHEMBL3797120, “Identification of 1,2,3-triazole derivatives that protect pancreatic β cells against endoplasmic reticulum stress-mediated dysfunction and death through the inhibition of C/EBP-homologous protein expression” (Bioorg Med Chem, 2016)
